Reference: ChEMBL document CHEMBL4130374, “Discovery of 9H-purins as potential tubulin polymerization inhibitors: Synthesis, biological evaluation and structure-activity relationships” (Eur J Med Chem, 2017)

Experiments:
AGS [1] = assay: Antiproliferative activity against human AGS cells after 48 hrs by MTT assay; format: functional
Summary of the method: (§1)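 Log-phase cells, harvested by trypsinization, seeded 24 h, then exposed to a range of compound concentrations for 48 h. Culture in RPMI 1640 with 4% FBS, penicillin/streptomycin, 37°C, 5% CO2. DMSO below 1% final; 5-Fu as positive control. Readout is MTT (0.5 mg/mL, 4 h), formazan dissolved in DMSO, absorbance at 570 nm. GI50 = 50% growth inhibition versus untreated cells; means ± SD of at least two independent experiments.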

K562 = assay: Antiproliferative activity against human K562 cells after 48 hrs by MTT assay; format: functional; conditions: K562, 48 h; summary of the method: as §1
Tubulin (Sus scrofa) = assay: Inhibition of pig brain tubulin polymerization at 10 uM by spectrophotometry relative to control
SH-SY5Y = assay: Antiproliferative activity against human SH-SY5Y cells after 48 hrs by MTT assay; format: functional; summary of the method: as §1
AGS [2] = assay: Cell cycle arrest in human AGS cells assessed as accumulation at S phase at 50 nM after 24 hrs by propidium iodide staining based flow cytometry (reference value: 37.94%); format: functional
Summary of the method: (§2)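 Cells washed twice in ice-cold PBS, fixed in ice-cold 70% ethanol, treated with 0.1 mg/mL RNase, stained with propidium iodide. Phase distribution determined by flow cytometry.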

AGS [3] = assay: Cell cycle arrest in human AGS cells assessed as accumulation at G0/G1 phase at 50 nM after 24 hrs by propidium iodide staining based flow cytometry (reference value: 52.87%); format: functional; summary of the method: as §2
AGS [4] = assay: Cell cycle arrest in human AGS cells assessed as accumulation at G2/M phase at 50 nM after 24 hrs by propidium iodide staining based flow cytometry (reference value: 9.18%); format: functional; summary of the method: as §2
AGS [5] = assay: Induction of apoptosis in human AGS cells assessed as necrotic cells at 0.5 uM after 24 hrs by Annexin V-FITC/propidium iodide-double staining based flow cytometry (reference value: 0.40%); format: functional
AGS [6] = assay: Cell cycle arrest in human AGS cells assessed as accumulation at G2/M phase at 1 uM after 24 hrs by propidium iodide staining based flow cytometry (reference value: 9.18%); format: functional; summary of the method: as §2
AGS [7] = assay: Cell cycle arrest in human AGS cells assessed as accumulation at S phase at 0.25 uM after 24 hrs by propidium iodide staining based flow cytometry (reference value: 37.94%); format: functional; summary of the method: as §2
AGS [8] = assay: Induction of apoptosis in human AGS cells assessed as late apoptotic cells at 0.5 uM after 24 hrs by Annexin V-FITC/propidium iodide-double staining based flow cytometry (reference value: 16.90%); format: functional
AGS [9] = assay: Cell cycle arrest in human AGS cells assessed as accumulation at S phase at 1 uM after 24 hrs by propidium iodide staining based flow cytometry (reference value: 37.94%); format: functional; summary of the method: as §2
AGS [10] = assay: Cell cycle arrest in human AGS cells assessed as accumulation at S phase at 0.5 uM after 24 hrs by propidium iodide staining based flow cytometry (reference value: 37.94%); format: functional; summary of the method: as §2
AGS [11] = assay: Cell cycle arrest in human AGS cells assessed as accumulation at G2/M phase at 0.25 uM after 24 hrs by propidium iodide staining based flow cytometry (reference value: 9.18%); format: functional; summary of the method: as §2
[12] = Cytotoxicity against mouse HT22 cells after 48 hrs by MTT assay; format: cell-based, HT-22
Summary of the method: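 MTT readout after 48 h exposure; CC50 is the 50% cytotoxic concentration, mean of three repeated experiments.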

AGS [13] = assay: Cell cycle arrest in human AGS cells assessed as accumulation at G2/M phase at 2 uM after 24 hrs by propidium iodide staining based flow cytometry (reference value: 9.18%); format: functional; summary of the method: as §2
AGS [14] = assay: Cell cycle arrest in human AGS cells assessed as accumulation at G0/G1 phase at 0.25 uM after 24 hrs by propidium iodide staining based flow cytometry (reference value: 52.87%); format: functional; summary of the method: as §2
AGS [15] = assay: Induction of apoptosis in human AGS cells assessed as necrotic cells at 0.25 uM after 24 hrs by Annexin V-FITC/propidium iodide-double staining based flow cytometry (reference value: 0.40%); format: functional
AGS [16] = assay: Cell cycle arrest in human AGS cells assessed as accumulation at G2/M phase after 24 hrs by propidium iodide staining based flow cytometry; format: functional; summary of the method: as §2
[17] = Selectivity index, ratio of GI50 for mouse HT22 cells to GI50 for human SH-SY5Y cells; format: toxicity; conditions: HT22 cells and SH-SY5Y cells, read-out: RatioGI50
AGS [18] = assay: Induction of apoptosis in human AGS cells assessed as viable cells at 0.5 uM after 24 hrs by Annexin V-FITC/propidium iodide-double staining based flow cytometry (reference value: 69.90%); format: functional; conditions: read-out: Activity
AGS [19] = assay: Induction of apoptosis in human AGS cells assessed as viable cells at 0.25 uM after 24 hrs by Annexin V-FITC/propidium iodide-double staining based flow cytometry (reference value: 69.90%); format: functional; conditions: read-out: Activity
[20] = Selectivity index, ratio of GI50 for mouse HT22 cells to GI50 for human AGS cells; format: toxicity; conditions: HT22 cells and AGS cells, read-out: RatioGI50
AGS [21] = assay: Cell cycle arrest in human AGS cells assessed as accumulation at S phase at 2 uM after 24 hrs by propidium iodide staining based flow cytometry (reference value: 37.94%); format: functional; summary of the method: as §2
AGS [22] = assay: Induction of apoptosis in human AGS cells assessed as early apoptotic cells at 0.5 uM after 24 hrs by Annexin V-FITC/propidium iodide-double staining based flow cytometry (reference value: 12.80%); format: functional
AGS [23] = assay: Induction of apoptosis in human AGS cells after 24 hrs by Annexin V-FITC/propidium iodide-double staining based flow cytometry; format: functional, cell-based
AGS [24] = assay: Induction of apoptosis in human AGS cells assessed as late apoptotic cells at 0.25 uM after 24 hrs by Annexin V-FITC/propidium iodide-double staining based flow cytometry (reference value: 16.90%); format: functional
AGS [25] = assay: Induction of apoptosis in human AGS cells assessed as early apoptotic cells at 0.25 uM after 24 hrs by Annexin V-FITC/propidium iodide-double staining based flow cytometry (reference value: 12.80%); format: functional
AGS [26] = assay: Cell cycle arrest in human AGS cells assessed as accumulation at G2/M phase at 0.5 uM after 24 hrs by propidium iodide staining based flow cytometry (reference value: 9.18%); format: functional; summary of the method: as §2
AGS [27] = assay: Cell cycle arrest in human AGS cells assessed as accumulation at G0/G1 phase at 2 uM after 24 hrs by propidium iodide staining based flow cytometry (reference value: 52.87%); format: functional; summary of the method: as §2
AGS [28] = assay: Cell cycle arrest in human AGS cells assessed as accumulation at G0/G1 phase at 0.5 uM after 24 hrs by propidium iodide staining based flow cytometry (reference value: 52.87%); format: functional; summary of the method: as §2
AGS [29] = assay: Cell cycle arrest in human AGS cells assessed as accumulation at G0/G1 phase at 1 uM after 24 hrs by propidium iodide staining based flow cytometry (reference value: 52.87%); format: functional; summary of the method: as §2

Question: What does the source list for `COc1ccc(N(C)c2nc(Cl)nc3c2ncn3Cc2ccc(OC)c(OC)c2)cc1`?
Answer: GI50 (AGS [1]): 56 µM; GI50 (K562): 27 µM; inhibition (Tubulin (Sus scrofa)): 25%; GI50 (SH-SY5Y): 7.3 µM

Question: Which Activity (AGS [2]) does the source give for `COc1cc2c(c(OC)c1OC)-c1ccc(OC)c(=O)cc1[C@@H](NC(C)=O)CC2` [COLCHICINE] here?
Answer: 12.58%

Question: And the GI50 (AGS [1])?
Answer: 0.04 µM

Question: What about the GI50 (K562) of the same compound?
Answer: 0.02 µM

Question: And the GI50 (SH-SY5Y)?
Answer: 0.04 µM

Question: And the Activity (AGS [3])?
Answer: 1.2%

Question: What about the Activity (AGS [4]) of the same compound?
Answer: 86.22%

Question: Which GI50 (AGS [1]) does the source give for `COc1ccc(Cn2cnc3c(Cl)ncnc32)cc1OC` here?
Answer: > 100 µM

Question: What about the GI50 (K562) of the same compound?
Answer: > 50 µM

Question: What about the GI50 (SH-SY5Y) of the same compound?
Answer: > 100 µM

Question: Which results are given for `COc1ccc(N(C)c2nc(Cl)nc3c2ncn3Cc2cc(OC)c(OC)c(OC)c2)cc1`?
Answer: GI50 (AGS [1]): 85 µM; GI50 (K562): 41 µM; inhibition (Tubulin (Sus scrofa)): 12%; GI50 (SH-SY5Y): 3 µM

Question: Which results are given for `COc1ccc(Cn2cnc3c(Cl)ncnc32)cc1`?
Answer: GI50 (AGS [1]): 29 µM; GI50 (K562): > 50 µM; GI50 (SH-SY5Y): > 50 µM

Question: For `O=c1[nH]cc(F)c(=O)[nH]1` [FLUOROURACIL], which GI50 (AGS [1]) is on record?
Answer: 25 µM

Question: What about the GI50 (K562) of the same compound?
Answer: 19 µM

Question: And the GI50 (SH-SY5Y)?
Answer: 12 µM

Question: For `COc1ccc(Cn2cnc3c(Cl)nc(Cl)nc32)cc1`, which GI50 (AGS [1]) is on record?
Answer: 19 µM

Question: What about the GI50 (K562) of the same compound?
Answer: 36 µM

Question: What about the inhibition (Tubulin (Sus scrofa)) of the same compound?
Answer: 25%

Question: What about the GI50 (SH-SY5Y) of the same compound?
Answer: 7.7 µM

Question: With `COc1ccc(N(C)c2ncnc3c2ncn3Cc2cc(OC)cc(OC)c2)cc1` as the compound, how does the GI50 (AGS [1]) read?
Answer: > 100 µM

Question: What about the GI50 (K562) of the same compound?
Answer: 42 µM

Question: What about the GI50 (SH-SY5Y) of the same compound?
Answer: > 100 µM

Question: With `COc1ccc(N(C)c2nc(Cl)nc3c2ncn3C)cc1` as the compound, how does the Activity (AGS [5]) read?
Answer: 0.85%

Question: And the Activity (AGS [6])?
Answer: 25.18%

Question: What about the Activity (AGS [7]) of the same compound?
Answer: 39.78%

Question: What about the Activity (AGS [8]) of the same compound?
Answer: 27.6%

Question: And the Activity (AGS [9])?
Answer: 38.2%

Question: And the Activity (AGS [10])?
Answer: 39.98%

Question: And the Activity (AGS [11])?
Answer: 10.11%

Question: What about the CC50 at 48 h [12] of the same compound?
Answer: > 100 µM

Question: And the Activity (AGS [13])?
Answer: 63.49%

Question: And the Activity (AGS [14])?
Answer: 50.11%

Question: And the Activity (AGS [15])?
Answer: 2.25%

Question: And the Activity (AGS [16])?
Answer: Dose-dependent effect

Question: And the selectivity ratio [17]?
Answer: 23

Question: What about the viability at 0.5 µM (AGS [18]) of the same compound?
Answer: 59.2%

Question: And the viability at 0.25 µM (AGS [19])?
Answer: 63.5%

Question: What about the selectivity ratio [20] of the same compound?
Answer: 430

Question: What about the Activity (AGS [21]) of the same compound?
Answer: 14.87%

Question: What about the Activity (AGS [22]) of the same compound?
Answer: 12.35%

Question: What about the GI50 (AGS [1]) of the same compound?
Answer: 0.26 µM

Question: What about the Activity (AGS [23]) of the same compound?
Answer: Dose-dependent effect

Question: What about the GI50 (K562) of the same compound?
Answer: 2.3 µM

Question: What about the Activity (AGS [24]) of the same compound?
Answer: 23.8%

Question: What about the Activity (AGS [25]) of the same compound?
Answer: 10.45%

Question: And the Activity (AGS [26])?
Answer: 12.68%

Question: And the inhibition (Tubulin (Sus scrofa))?
Answer: 41%

Question: And the GI50 (SH-SY5Y)?
Answer: 3.4 µM

Question: What about the Activity (AGS [27]) of the same compound?
Answer: 21.64%

Question: And the Activity (AGS [28])?
Answer: 47.34%

Question: And the Activity (AGS [29])?
Answer: 36.62%

Question: For `COc1ccc(N(C)c2nc(Cl)nc3[nH]cnc23)cc1`, which GI50 (AGS [1]) is on record?
Answer: 30 µM

Question: And the GI50 (K562)?
Answer: > 100 µM

Question: And the GI50 (SH-SY5Y)?
Answer: > 100 µM

Question: Which results are given for `COc1ccc(N(C)c2ncnc3[nH]cnc23)cc1`?
Answer: GI50 (AGS [1]): > 100 µM; GI50 (K562): > 100 µM; GI50 (SH-SY5Y): > 100 µM
